# The list is not random: actives were taken first. Their share in the collection is about 3.5%.
# Wnt bcat act: Wnt/beta-catenin pathway activators, primary screen, cell-based, plate reader, single point. Wnt/beta-catenin reporter cell assay, activator. activation, % at 9.35 µM. actives 1.2% (n = 300,000). AID 743398, 2014; in the data active = activation above about 30%, passing the limit was not always enough
# MITF TRPM1 HTS: activators of MITF-driven TRPM1 promoter reporter, primary screen, cell-based, SK-MEL-5, luciferase, single point. SK-MEL-5 TRPM1-promoter luciferase, 24 h; % of positive control, neutral wells = 0. actives 0.75% (n = 300,000). activation, % at 12.5 µM;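 active = mean activation of at least 80% with every replicate also reaching 80%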
# ERAP1 HTS inh: human ERAP1 aminopeptidase inhibitors, primary screen, biochemical, single point, plate reader; recombinant ERAP1, Leu-AMC fluorescence, 60 min; inhibition, % at 10.7 µM; actives 0.15% (n = 340,000); AID 652197, 2013;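 active = mean replicate inhibition of at least 30%, or all replicates individually reaching that 30% level; inactive = mean below 30% and not every replicate reaching it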
# Cneo AK release: Cryptococcus neoformans cell lysis inducers, primary screen, AK release luminescence, single concentration; C. neoformans lysis, adenylate kinase release luminescence, 4 h; normalised: neutral wells 0, clomiphene wells 100; lysis activity, % at 15 µM; actives 0.2% (n = 360,000); AID 651654, 2012;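 active = mean lysis activity across replicates of at least 80%, whatever share of replicates individually reach that level; inactive = mean lysis activity below 80%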
#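 Material: C. neoformans cells; Schedule: 4 h static compound exposure, 37 °C, read 1 h post-reagent; Measured by: adenylate kinase release luminescence; Read-out: signal increase indicating cell lysis; Controls: Clomiphene as positive lysis control.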
# esBAF inh: Bmi1 luciferase reporter increase in mESCs, primary screen, esBAF inhibitor project, mouse ES cells, Bmi1 luciferase knock-in, single point; 24 h; 100% = twice the neutral-well signal; reporter increase, % at 12.5 µM; actives 2% (n = 350,000); AID 602393, 2012; in the data active = activation above about 40%;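 also: a rise in the Bmi1 reporter signal indicates esBAF inhibition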
# Env fusion inh: inhibitors of HIV-1 Env-driven cell-cell fusion, primary screen, HeLa-JRFL effector, CEM21 target cells, luciferase. inhibition, % at 12.3 µM. AID 651610, 2012. actives 1.1% (n = 360,000);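 active = mean replicate inhibition score of at least 50 and every replicate individually at or above 50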
# Hits are given with their value; . = inactive; ? = inconclusive; / = no result shown; [ ] = another dose, or the depositor's remark.
SMILES,Wnt bcat act,MITF TRPM1 HTS,ERAP1 HTS inh,Cneo AK release,esBAF inh,Env fusion inh
C[C@@H]1CN([C@@H](C)CO)C(=O)c2cccc(N(C)C)c2O[C@H]1CN(C)C(=O)Nc1ccc(C(F)(F)F)cc1,/,/,.,99.0,.,.
Fc1ccccc1/C=N/Nc1nc2ccccc2o1,.,.,.,.,.,.
O=C(O)c1ccc(Nc2nc(-c3ccccc3)cs2)cc1,/,.,.,/,/,.
COc1ccc(-c2nn(-c3ccccc3)cc2/C=N/N2C(=O)CSC2=S)cc1,/,.,/,.,.,67
COC(=O)c1c(C)oc(C)c1S(=O)(=O)NC(c1ccccc1)c1ccccc1,.,.,.,.,.,68
CC(C)Cc1ccc(C(C)C(N)=NCCc2ccccc2)cc1 (stereo unspecified),.,.,.,.,.,76.4
COc1ccc(NC(=O)Nc2cccc3c2O[C@H](CN(C)S(=O)(=O)c2ccc(F)cc2)[C@@H](C)CN([C@@H](C)CO)C3=O)cc1,/,/,/,.,.,.
CCS(=O)(=O)N1CC2(C1)[C@@H](c1ccccc1)[C@@H](CO)N2Cc1ccccn1,/,/,.,/,/,/
Cc1cccc(-c2ccc([C@@H]3[C@H]4CN(C(=O)c5ccc6c(c5)OCO6)CCCCN4[C@H]3CO)cc2)c1,/,/,.,86,.,/
COc1cccc(/C=N/Nc2ncnc(Cl)c2N)c1O,.,.,.,/,/,55
CO[C@@H](CN(C)S(=O)(=O)c1ccc(F)cc1)[C@@H](C)CN(C(=O)Nc1ccccc1F)[C@H](C)CO,/,/,.,.,.,.
O=C(/C=C/c1cccc(F)c1)Nc1nccs1,.,.,.,.,86,.
COC(=O)C(NC(=O)c1ccc(F)cc1)(Nc1ncc(S(=O)(=O)c2ccc([N+](=O)[O-])cc2)s1)C(F)(F)F (stereo unspecified),/,.,/,.,.,126.9
COc1ccc(S(=O)(=O)Nc2ccc3c(c2)C(=O)N([C@H](C)CO)C[C@@H](C)[C@H](CN(C)Cc2ccc(C(F)(F)F)cc2)OCCCC[C@@H](C)O3)cc1,/,/,.,.,.,63.7[16.7 µM]
COc1ccccc1NS(=O)(=O)c1cccc(NC(=O)Nc2cccc(Cl)c2)c1,.,.,/,/,/,45
Cc1ccc(-c2ccc3c(c2)O[C@H](CN(C)Cc2ccccn2)[C@H](C)CN([C@@H](C)CO)S3(=O)=O)cc1,/,/,.,.,.,.
CCc1ccc(/C=C2\Oc3ccc(C(=O)OC)cc3C2=O)cc1,.,.,/,/,/,.
CC(=O)c1ccc2c(c1)C1C=CCC1C(c1ccncc1)N2 (stereo unspecified),/,.,/,.,54,/
Cc1ccc(NC(=O)COc2ccc(Br)cc2CO)cc1,/,.,/,/,.,.
Cc1ccc(NC(=O)c2ccncc2)cc1S(=O)(=O)N(C)C,.,.,.,.,/,/
CC(=O)Nc1ccc(-c2ccnc3c2CC(C)(C(=O)NC(C)C)O3)cc1 (stereo unspecified),41,/,.,.,.,.
O=C(CNC(=O)c1ccccc1Cl)N/N=C/c1ccc2c(c1)OCO2,.,.,.,.,.,.
Cc1cccn2cc(-c3c[nH]c4ccccc34)nc12,.,.,.,.,81,.
C[C@H](NC(=O)C[C@@H]1CC[C@@H]2[C@H](COC[C@H](O)CN2C(=O)Nc2cc(Cl)cc(Cl)c2)O1)c1ccccc1,/,/,.,.,.,/
COc1ccc(C(=O)/C=C/Nc2ccc([N+](=O)[O-])cc2C)cc1OC,.,.,/,.,/,.
SMILES,Wnt bcat act,MITF TRPM1 HTS,ERAP1 HTS inh,Cneo AK release,esBAF inh,Env fusion inh
COc1ccc(-c2csc(NC(=O)CSc3nc(SC)ns3)n2)cc1,.,.,.,/,67.3,.
COc1ccc(C=NNC(=O)c2cc(C)oc2C)cc1O,.,.,.,.,65.7,.
COc1ccccc1CN(C)C[C@@H]1OCc2cn(nn2)CCCC(=O)N([C@@H](C)CO)C[C@H]1C,/,/,/,/,.,/
COc1cccc(NC(=O)N2CCCCCC2)c1,.,.,.,.,.,.
Cc1ccc2nc(NC(=O)Cc3cccs3)sc2c1,/,.,/,.,.,.
O=C(CSc1ccccn1)Nc1ccc(NC(=O)CSc2ccccn2)cc1,/,.,.,/,/,.
O=C(Cc1ccccc1)Nc1nc(=O)c2ccccc2s1,/,.,/,.,/,/
CC(C)Cn1cnc2c(SCc3ccccc3F)nc(N)nc21,.,.,.,.,/,.
O=C(NC[C@H]1[C@@H](c2ccccc2)[C@@H](CO)N1C(=O)C1CCC1)NC1CCCC1,/,/,/,97.4,.,/
O=C(NCCc1ccccc1F)c1ccc2c(c1)OCCO2,.,.,.,.,.,76
COc1cccc2sc3ccc(NCCC4CCCN4C)cc3c(=O)c12 (stereo unspecified),.,.,.,.,.,.
N/C(=N\OC(=O)c1ccccc1)c1ccccn1,.,.,.,.,.,.
CCCCn1cnc2c(SCCc3ccccc3)nc(N)nc21,.,.,.,.,/,.
Cc1c(-c2ccccc2)nnn1-c1ccc(F)cc1F,.,.,.,.,51,.
C[C@H]1CCCCO[C@@H](CN(C)C(=O)CCC(F)(F)F)[C@@H](C)CN([C@@H](C)CO)C(=O)c2cc(NC(=O)NC3CCCCC3)ccc2O1,/,/,.,.,.,.
COc1ccccc1S(=O)(=O)N[C@H]1CC[C@@H](CCNC(=O)C2CCC2)O[C@@H]1CO,/,/,.,.,.,.
COc1ccc(NC(=O)N(C)C[C@H]2OCCCC[C@@H](C)Oc3ccc(NC(=O)c4ccccc4)cc3C(=O)N([C@@H](C)CO)C[C@@H]2C)cc1,/,/,.,.,.,.
COc1ccc(C(=O)Cc2ccc(OC)c(OC)c2)cc1,.,.,/,.,42,.
CCN(CC)C(=S)SCC(=O)c1ccc(Br)cc1,.,.,.,.,83,.
CCN(C[C@H]1N[C@@](CC)(C(=O)OC)[C@H]2C(=O)N(Cc3ccccc3)C(=O)[C@@H]12)C(=O)Nc1ccc(Cl)cc1,.,.,/,.,.,86
CC(=O)N(C)C[C@H]1Oc2cc(C#Cc3cccc(F)c3)ccc2S(=O)(=O)N([C@@H](C)CO)C[C@H]1C,/,/,.,.,.,.
O=C1NC(c2ccc(Br)cc2)=N/C1=C/c1ccco1,/,97,/,.,/,.
COc1ccc(NC(=O)N(C)C[C@@H]2OCCCC[C@@H](C)Oc3ccc(NC(=O)NC4CCCCC4)cc3C(=O)N([C@@H](C)CO)C[C@H]2C)cc1,/,/,.,.,.,.
CCS(=O)(=O)N1CCC(c2nc(-c3ccc(C)cc3)no2)CC1,/,.,/,.,?,.
COc1ccc(C2CC(c3ccc(OC)c(OC)c3)=NN2S(C)(=O)=O)cc1 (stereo unspecified),45,87,.,.,71,.
O=C(CN1CCCCC1)Nc1ccc(Br)cc1[N+](=O)[O-],.,.,.,.,49,.
C[C@@H]1CN([C@H](C)CO)C(=O)c2cccc(NS(=O)(=O)c3cccs3)c2O[C@@H]1CN(C)Cc1ccc(-c2ccccc2)cc1,/,/,.,.,.,/
COC(=O)C(Cc1ccc(O)cc1)N1Cc2ccccc2C1=O (stereo unspecified),.,91,.,.,?,.

# Screening results (PubChem BioAssay)
